Data: ChEMBL document CHEMBL3632609, “Hederagenin as a triterpene template for the development of new antitumor compounds” (Eur J Med Chem, 2015)

How the values were obtained:
Assay type in all cases: functional, cell-based
MCF7 = assay: Cytotoxicity against human MCF7 cells assessed as cell survival after 96 hrs by sulforhodamine B assay; details: MCF7, 96 h
In short: (§1)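 Cells in exponential growth were seeded at densities that avoided confluence and, after 24 h, exposed to serial compound dilutions (0-30 μM, DMSO ≤0.5% final) for 96 h. Cells were then fixed with 10% TCA at 4 °C, washed with water, and stained with 0.4% SRB for about 20 min. Excess dye was removed with 1% acetic acid, bound dye was taken up in 10 mM Tris base, and absorbance was read at 570 nm.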

HT-29 = assay: Cytotoxicity against human HT-29 cells assessed as cell survival after 96 hrs by sulforhodamine B assay; details: HT-29, 96 h; in short: as §1
A549 = assay: Cytotoxicity against human A549 cells assessed as cell survival after 96 hrs by sulforhodamine B assay; details: A549, 96 h; in short: as §1
8505C = assay: Cytotoxicity against human 8505C cells assessed as cell survival after 96 hrs by sulforhodamine B assay; in short: as §1
[1] = Cytotoxicity against human 518A2 cells assessed as cell survival after 96 hrs by sulforhodamine B assay; details: 518A2, 96 h; in short: as §1
A2780 = assay: Cytotoxicity against human A2780 cells assessed as cell survival after 96 hrs by sulforhodamine B assay; details: A2780, 96 h; in short: as §1

Row | SMILES | EC50 (MCF7) [µM] | EC50 (HT-29) [µM] | EC50 (A549) [µM] | EC50 (8505C) [µM] | EC50 [1] [µM] | EC50 (A2780) [µM]
1 | Cc1ccc(COC(=O)[C@]23CCC(C)(C)C[C@H]2C2=CC[C@@H]4[C@@]5(C)CC[C@H](O)[C@@](C)(CO)[C@@H]5CC[C@@]4(C)[C@]2(C)CC3)cc1 | 13.7 | 14.8 | 13.7 | 8.8 | 11.8 | 14.7
2 | CC1(C)CC[C@]2(C(=O)On3nnc4ccccc43)CC[C@]3(C)C(=CC[C@@H]4[C@@]5(C)CC[C@H](O)[C@@](C)(CO)[C@@H]5CC[C@]43C)[C@@H]2C1 | 7.7 | 11.2 | 9.5 | 9.5 | 8.6 | 8.8
3 | CC1(C)CC[C@]2(C(=O)OCCCN3C(=O)c4ccccc4C3=O)CC[C@]3(C)C(=CC[C@@H]4[C@@]5(C)CC[C@H](O)[C@@](C)(CO)[C@@H]5CC[C@]43C)[C@@H]2C1 | 9 | 13.4 | 11.4 | 10.3 | 8.7 | 12.1
4 | CC1(C)CC[C@]2(C(=O)OCc3ccccc3Cl)CC[C@]3(C)C(=CC[C@@H]4[C@@]5(C)CC[C@H](O)[C@@](C)(CO)[C@@H]5CC[C@]43C)[C@@H]2C1 | 12.7 | 13.5 | 13.6 | 9.5 | 11.7 | 13.6
5 | CC1(C)CC[C@]2(C(=O)NCCN3CCCCC3)CC[C@]3(C)C(=CC[C@@H]4[C@@]5(C)CC[C@H](O)[C@@](C)(CO)[C@@H]5CC[C@]43C)[C@@H]2C1 | 6.5 | 1.3 | 2.7 | 3.6 | 3.7 | 1.8
6 | CC1(C)CC[C@]2(C(=O)NCc3ccccc3)CC[C@]3(C)C(=CC[C@@H]4[C@@]5(C)CC[C@H](O)[C@@](C)(CO)[C@@H]5CC[C@]43C)[C@@H]2C1 | 14.6 | 15.1 | 15.7 | 13.5 | 13.7 | 11.4
7 | CC1(C)CC[C@]2(C(=O)OCc3ccccc3)CC[C@]3(C)C(=CC[C@@H]4[C@@]5(C)CC[C@H](O)[C@@](C)(CO)[C@@H]5CC[C@]43C)[C@@H]2C1 | 7.9 | 9.5 | 7 | 7.6 | 7.8 | 9.7
8 | CC1(C)CC[C@]2(C(=O)OCc3cccc(Cl)c3)CC[C@]3(C)C(=CC[C@@H]4[C@@]5(C)CC[C@H](O)[C@@](C)(CO)[C@@H]5CC[C@]43C)[C@@H]2C1 | 13 | 14.8 | 13 | 11.9 | 11.7 | 13.8
9 | Cc1ccccc1COC(=O)[C@]12CCC(C)(C)C[C@H]1C1=CC[C@@H]3[C@@]4(C)CC[C@H](O)[C@@](C)(CO)[C@@H]4CC[C@@]3(C)[C@]1(C)CC2 | 11.3 | 13.2 | 12.6 | 8.4 | 9 | 12.9
10 | CC1(C)CC[C@]2(C(=O)OCc3ccccc3Br)CC[C@]3(C)C(=CC[C@@H]4[C@@]5(C)CC[C@H](O)[C@@](C)(CO)[C@@H]5CC[C@]43C)[C@@H]2C1 | 12.7 | 14.3 | 13.2 | 7.8 | 10.9 | 14.3
11 | COc1cc(COC(=O)[C@]23CCC(C)(C)C[C@H]2C2=CC[C@@H]4[C@@]5(C)CC[C@H](O)[C@@](C)(CO)[C@@H]5CC[C@@]4(C)[C@]2(C)CC3)cc(OC)c1 | 13.4 | 14 | 14 | 12.8 | 12.7 | 13.5
12 | CC1(C)CC[C@]2(C(=O)OCc3c(Cl)cccc3Cl)CC[C@]3(C)C(=CC[C@@H]4[C@@]5(C)CC[C@H](O)[C@@](C)(CO)[C@@H]5CC[C@]43C)[C@@H]2C1 | 12.7 | 13.3 | 12.9 | 9.4 | 9.2 | 14.4
13 | CC1(C)CC[C@]2(C(=O)OCc3ccccc3F)CC[C@]3(C)C(=CC[C@@H]4[C@@]5(C)CC[C@H](O)[C@@](C)(CO)[C@@H]5CC[C@]43C)[C@@H]2C1 | 12.5 | 13.2 | 13.2 | 11.2 | 10 | 13.4
14 | CC1(C)CC[C@]2(C(=O)OCCC3OCCCO3)CC[C@]3(C)C(=CC[C@@H]4[C@@]5(C)CC[C@H](O)[C@@](C)(CO)[C@@H]5CC[C@]43C)[C@@H]2C1 | 12.7 | 13.4 | 13.1 | 13.1 | 11.1 | 15
15 | CC1(C)CC[C@]2(C(=O)OCc3c(F)cccc3F)CC[C@]3(C)C(=CC[C@@H]4[C@@]5(C)CC[C@H](O)[C@@](C)(CO)[C@@H]5CC[C@]43C)[C@@H]2C1 | 10.2 | 12 | 11.7 | 8.7 | 7.5 | 11.6
16 | C#CCOC(=O)[C@]12CCC(C)(C)C[C@H]1C1=CC[C@@H]3[C@@]4(C)CC[C@H](O)[C@@](C)(CO)[C@@H]4CC[C@@]3(C)[C@]1(C)CC2 | 15.4 | 17.7 | 15.9 | 13.2 | 12.4 | 17
17 | CC1(C)CC[C@]2(C(=O)OCc3ccc(F)cc3)CC[C@]3(C)C(=CC[C@@H]4[C@@]5(C)CC[C@H](O)[C@@](C)(CO)[C@@H]5CC[C@]43C)[C@@H]2C1 | 9.2 | 11.3 | 8.5 | 6.7 | 10.2 | 11.4
18 | CC1(C)CC[C@]2(C(=O)OCc3ccc(Cl)cc3)CC[C@]3(C)C(=CC[C@@H]4[C@@]5(C)CC[C@H](O)[C@@](C)(CO)[C@@H]5CC[C@]43C)[C@@H]2C1 | 12.7 | 13.5 | 9.8 | 8.1 | 11.4 | 13
19 | Cc1cccc(COC(=O)[C@]23CCC(C)(C)C[C@H]2C2=CC[C@@H]4[C@@]5(C)CC[C@H](O)[C@@](C)(CO)[C@@H]5CC[C@@]4(C)[C@]2(C)CC3)c1 | 13.5 | 14.4 | 13.5 | 9.7 | 10.9 | 13.7
20 | CC1(C)CC[C@]2(C(=O)OCc3c(F)c(F)c(F)c(F)c3F)CC[C@]3(C)C(=CC[C@@H]4[C@@]5(C)CC[C@H](O)[C@@](C)(CO)[C@@H]5CC[C@]43C)[C@@H]2C1 | 16.5 | 16.1 | 14.8 | 14.1 | 12.9 | 13.1
21 | CC1(C)CC[C@]2(C(=O)OCc3ccc([N+](=O)[O-])cc3)CC[C@]3(C)C(=CC[C@@H]4[C@@]5(C)CC[C@H](O)[C@@](C)(CO)[C@@H]5CC[C@]43C)[C@@H]2C1 | 7.8 | 7.8 | 6.5 | 6.1 | 8.4 | 7.8
22 | CC1(C)CC[C@]2(C(=O)O)CC[C@]3(C)C(=CC[C@@H]4[C@@]5(C)CC[C@H](O)[C@@](C)(CO)[C@@H]5CC[C@]43C)[C@@H]2C1 [HEDERAGENIN] | 25.7 | 50 | 29 | 38 | 34.9 | 19.9
23 | CC1(C)CC[C@]2(C(=O)OCc3cccc([N+](=O)[O-])c3)CC[C@]3(C)C(=CC[C@@H]4[C@@]5(C)CC[C@H](O)[C@@](C)(CO)[C@@H]5CC[C@]43C)[C@@H]2C1 | 8.3 | 12 | 8.1 | 6.6 | 8.1 | 11.9
24 | CC1(C)CC[C@]2(C(=O)OCc3ccc(Br)cc3)CC[C@]3(C)C(=CC[C@@H]4[C@@]5(C)CC[C@H](O)[C@@](C)(CO)[C@@H]5CC[C@]43C)[C@@H]2C1 | 13.5 | 13.7 | 13.5 | 8.6 | 11.6 | 13.2
25 | CC1(C)CC[C@]2(C(=O)OCc3cccc(Br)c3)CC[C@]3(C)C(=CC[C@@H]4[C@@]5(C)CC[C@H](O)[C@@](C)(CO)[C@@H]5CC[C@]43C)[C@@H]2C1 | 14.2 | 15.3 | 14.2 | 13.7 | 13.8 | 14.6
26 | C#CCNC(=O)[C@]12CCC(C)(C)C[C@H]1C1=CC[C@@H]3[C@@]4(C)CC[C@H](O)[C@@](C)(CO)[C@@H]4CC[C@@]3(C)[C@]1(C)CC2 | 17 | 17.3 | 16.8 | 22.1 | 21.6 | 14.8
27 | CC1(C)CC[C@]2(C(=O)OCc3ccc(F)cc3F)CC[C@]3(C)C(=CC[C@@H]4[C@@]5(C)CC[C@H](O)[C@@](C)(CO)[C@@H]5CC[C@]43C)[C@@H]2C1 | 11.5 | 13 | 11.4 | 8 | 9.5 | 12.9
28 | CC1(C)CC[C@]2(C(=O)NCCN3CCOCC3)CC[C@]3(C)C(=CC[C@@H]4[C@@]5(C)CC[C@H](O)[C@@](C)(CO)[C@@H]5CC[C@]43C)[C@@H]2C1 | > 30 | > 30 | > 30 | > 30 | > 30 | > 30
29 | CC1(C)CC[C@]2(C(=O)OCc3ccccc3[N+](=O)[O-])CC[C@]3(C)C(=CC[C@@H]4[C@@]5(C)CC[C@H](O)[C@@](C)(CO)[C@@H]5CC[C@]43C)[C@@H]2C1 | 10.2 | 12.8 | 10.9 | 8.8 | 10.3 | 12.9
